Data published in PubChem BioAssay.
Active and inactive are the calls of the source. Cut-off read from the data, not from the text of the source, unless noted: active = inhibition above about 30%; inactive = the rest.

Key:
[1] = reducers of endogenous Her2 protein level, primary screen, SKBR3 breast tumor cells, AlphaScreen, ATP viability (AID 461;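 active = Her2 level under about 52% in both replicate screens, with viability over 70% of control, limit read from the data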;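 for Her2 level: lower value means less Her2 protein in the cells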;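 for viability: percent of carrier control wells set as 100% viability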); details: 18-24 h, measured here: SKBR3 viability, ATP luminescence, at 10 µM
[2] = target: Receptor tyrosine-protein kinase erbB-2 (Homo sapiens) (UniProt P04626); experiment: as above; details: 18-24 h, at 10 µM, stronger effect = lower value
[3] = SK-BR-3 cell growth inhibitors, pilot screen, 24 h, human (AID 572;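 active = viability at or below 10% of carrier control in both of two separate runs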;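 note: compound exposure lasted between 18 and 24 h rather than exactly 24 h; 100% = carrier-treated control wells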); details: SK-BR-3 viability, CellTiter-Glo luminescence, at 10 µM, stronger effect = lower value
[4] = HUVEC growth inhibition – cell-based, human, primary screen (AID 575;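 active = viability at or below 30% in both replicate assays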;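 note: 100% = median of untreated cell wells with 0.1% DMSO on each plate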); details: HUVEC proliferation, CellTiter-Glo luminescence, 72 h; at 10 µM; stronger effect = lower value
Summary of the method: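 Timing: 72 h treatment at 37 °C; material: HUVEC primary cells; technique: CellTiter-Glo luminescence measuring cellular ATP; controls: vehicle and MePR control wells; measure: percent of median DMSO-control luminescence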

[5] = growth inhibitors of H69AR lung tumor, primary screen, human, duplicate replicates (AID 580;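 active = viability at or under a set limit in both replicates, limit being median viability minus 3 SD, cut at about 48% in these data, passing the limit was not always enough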;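 note: 100% = mean luminescence of untreated wells and 0% = no signal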); details: H69AR lung tumor cells viability, ATP luminescence, 72 h; at 10 µM; stronger effect = lower value
[6] = reversal of MRP1-mediated doxorubicin resistance, pilot screen, H69AR cells, doxorubicin co-treatment (AID 601;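 active = viability loss from added drug above about 55%, and viability with drug at most 40%, in both replicates, limit read from the data, passing the limit was not always enough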); details: CellTiter-Glo, 72 h, at 10 µM; for differential viability (reversal): stronger effect = higher value
[7] = 384-well plate pilot, post-Golgi transport modulator project, inhibition of yeast transport mutant growth (AID 636; in the data active = inhibition above about 31%); details: absorbance 615 nm, about 18 h, stronger effect = higher value
[8] = growth suppression of yeast trafficking mutant, preliminary HTS, modulators of trafficking downstream of Golgi apparatus project, 1536-format plate, OD 615 nm (AID 637); details: yeast transport mutant growth, absorbance 615 nm, 18 h; stronger effect = higher value
[9] = H69AR cells + 2 uM doxorubicin, measured here: viability with 2 uM doxorubicin, stronger effect = lower value
[10] = H69AR cells, compound alone cytotoxicity

Sequence of Receptor tyrosine-protein kinase erbB-2 (Homo sapiens) (P04626 whole entry, looked up): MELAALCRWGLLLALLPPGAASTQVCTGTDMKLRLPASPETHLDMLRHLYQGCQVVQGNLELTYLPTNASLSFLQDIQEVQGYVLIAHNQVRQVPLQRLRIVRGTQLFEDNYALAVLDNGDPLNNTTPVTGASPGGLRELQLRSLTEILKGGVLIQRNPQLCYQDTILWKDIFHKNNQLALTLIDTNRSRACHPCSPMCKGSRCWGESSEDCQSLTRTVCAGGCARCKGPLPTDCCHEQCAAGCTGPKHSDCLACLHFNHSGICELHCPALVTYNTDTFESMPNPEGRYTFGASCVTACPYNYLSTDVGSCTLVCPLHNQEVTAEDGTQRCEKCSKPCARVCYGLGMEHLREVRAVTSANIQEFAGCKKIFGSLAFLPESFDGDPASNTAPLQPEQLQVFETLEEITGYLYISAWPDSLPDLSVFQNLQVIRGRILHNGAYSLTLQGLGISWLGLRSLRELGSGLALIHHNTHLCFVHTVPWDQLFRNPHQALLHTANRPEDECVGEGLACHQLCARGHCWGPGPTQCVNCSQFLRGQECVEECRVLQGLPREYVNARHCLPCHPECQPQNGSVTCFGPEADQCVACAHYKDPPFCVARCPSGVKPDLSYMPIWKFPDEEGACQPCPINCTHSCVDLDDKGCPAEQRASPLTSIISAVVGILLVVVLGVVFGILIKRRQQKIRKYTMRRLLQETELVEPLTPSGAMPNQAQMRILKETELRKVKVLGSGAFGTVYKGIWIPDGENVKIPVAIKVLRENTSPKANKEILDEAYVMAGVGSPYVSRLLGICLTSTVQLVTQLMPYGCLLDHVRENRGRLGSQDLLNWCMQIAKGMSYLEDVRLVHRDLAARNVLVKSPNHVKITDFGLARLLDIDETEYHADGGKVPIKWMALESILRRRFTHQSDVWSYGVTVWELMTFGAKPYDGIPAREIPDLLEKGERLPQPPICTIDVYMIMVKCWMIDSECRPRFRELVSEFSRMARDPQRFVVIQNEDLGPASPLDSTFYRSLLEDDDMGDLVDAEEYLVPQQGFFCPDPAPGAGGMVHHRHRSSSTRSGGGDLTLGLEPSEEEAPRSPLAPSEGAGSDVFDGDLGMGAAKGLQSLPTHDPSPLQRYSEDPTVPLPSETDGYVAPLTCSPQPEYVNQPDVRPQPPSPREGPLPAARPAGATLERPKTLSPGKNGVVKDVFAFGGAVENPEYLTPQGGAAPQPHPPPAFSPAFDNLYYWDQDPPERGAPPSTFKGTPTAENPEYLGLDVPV

SMILES	viability [1] [%]	Her2 level [2]	viability [3]	viability [4]	viability [5]	differential viability (reversal) ([6]; H69AR cells + 2 uM doxorubicin)	viability [6, 9] [%]	viability [6, 10] [%]	inhibition [7]	inhibition [8]
O=C(c1ccc(-c2ccccc2)cc1)N1CCN(c2ncccn2)CC1	91	96.5% (inactive)	91% (inactive)	94.6% (inactive)	103% (inactive)	12.7% (inactive)	90.5	103	-9.32% (inactive)	6.39% (inactive)
COc1cc(OC)cc(OCC(O)Cn2cnc(-c3ccccc3)c2)c1 (stereo not given)	90	84% (inactive)	90% (inactive)	88% (inactive)	83.8% (inactive)	-11.4% (inactive)	95.2	83.8	3.64% (inactive)	-2.13% (inactive)
CCOC(=O)c1cccc(NC(=O)CS(=O)(=O)Cc2nc(-c3cccc(OC)c3)oc2C)c1	99.5	79% (inactive)	99.5% (inactive)	95.2% (inactive)	85.3% (inactive)	-7.47% (inactive)	92.8	85.3	-7.87% (inactive)	-6.61% (inactive)
CCOC(=O)c1cc2sccc2n1CC(=O)Nc1ccc(OC)cc1OC	90	86.5% (inactive)	90% (inactive)	75.4% (inactive)	82% (inactive)	-7.66% (inactive)	89.6	82	-1.97% (inactive)	-3.82% (inactive)
O=S(NCc1ccco1)C12CC3CC(CC(C3)C1)C2 (stereo not given)	104	116% (inactive)	104% (inactive)	93.5% (inactive)	88% (inactive)	3.96% (inactive)	84	88	-1.08% (inactive)	-5.4% (inactive)
COc1ccc(OC)c(C(=O)COC(=O)c2cc(C)oc2C)c1	112	71% (inactive)	112% (inactive)	62.9% (inactive)	92.7% (inactive)	4.87% (inactive)	87.9	92.7	-7.33% (inactive)	-4.92% (inactive)
CC(C)(C)n1cnc2cc(NS(=O)(=O)c3ccc(Br)cc3)ccc21	104	69.5% (inactive)	104% (inactive)	80.2% (inactive)	87% (inactive)	-8.39% (inactive)	95.4	87	-1.58% (inactive)	-0.48% (inactive)
O=C(Cn1ccc2ccccc2c1=O)NCCC(=O)NC1CCN(Cc2ccccc2)CC1	58	106% (inactive)	58% (inactive)	107% (inactive)	100% (inactive)	17.5% (inactive)	82.8	100	3.29% (inactive)	-4.91% (inactive)
COc1ccc2cc(CN(CCO)C(=O)c3ccccc3F)c(=O)[nH]c2c1	106	126% (inactive)	106% (inactive)	96.9% (inactive)	95.3% (inactive)	8.58% (inactive)	86.7	95.3	2.86% (inactive)	-8.33% (inactive)
CCc1cc2c(CN3CCN(CCO)CC3)cc(=O)oc2cc1O	106	97% (inactive)	106% (inactive)	90.4% (inactive)	92.6% (inactive)	0.895% (inactive)	91.7	92.6	-2.53% (inactive)	1.61% (inactive)
O=S(=O)(NCCc1csc(-c2ccccc2)n1)c1ccc2c(c1)OCCO2	103	76% (inactive)	103% (inactive)	101% (inactive)	93.6% (inactive)	4.63% (inactive)	89	93.6	-1.97% (inactive)	4.59% (inactive)
COCCSc1nnc(NC(=O)Cc2ccccc2OC)s1	106	76% (inactive)	106% (inactive)	91% (inactive)	98.9% (inactive)	7.86% (inactive)	91	98.9	-5.39% (inactive)	-1.67% (inactive)
N[C@@H](Cc1ccccc1)c1nnc2sc(SCc3ccccc3)nn12	90	84.5% (inactive)	90% (inactive)	85.2% (inactive)	87.9% (inactive)	11.5% (inactive)	76.4	87.9	-3.07% (inactive)	0.48% (inactive)
CN(C)c1ccc(/C=C/c2ccncc2)cc1	96	152% (inactive)	96% (inactive)	89.9% (inactive)	90.5% (inactive)	0.41% (inactive)	90.1	90.5	3.03% (inactive)	4% (inactive)
O=C(COc1ccccc1)NCCSCc1ccco1	109	98.5% (inactive)	109% (inactive)	104% (inactive)	89.3% (inactive)	9.83% (inactive)	79.4	89.3	-6.49% (inactive)	-5.67% (inactive)
CCC(=O)NC1(C(F)(F)F)C(=O)NC(C)=C1C#N (stereo not given)	102	84.5% (inactive)	102% (inactive)	101% (inactive)	97.9% (inactive)	5.2% (inactive)	92.7	97.9	-4.74% (inactive)	1.59% (inactive)
